Laboratory results as given in ChEMBL document CHEMBL4270573, “Novel nicotinoyl pyrazoline derivates bearing N-methyl indole moiety as antitumor agents: Design, synthesis and evaluation” (Eur J Med Chem, 2018).
Activity calls are given as the source filed them. The rule behind the calls is not given here.

Tests used:
Mus musculus [1] = assay: Toxicity in nude mouse xenografted with human HeLa cells assessed as change in mouse spleen weight at 10 to 20 mg/kg, ip after 14 days; type: organism-based; conditions: in vivo, 336 h
Mus musculus [2] = assay: Toxicity in nude mouse xenografted with human HeLa cells assessed as body weight loss at 10 to 20 mg/kg, ip after 14 days; type: organism-based; conditions: in vivo, 336 h
HepG2 [3] = assay: Cell cycle arrest in human HepG2 cells assessed as accumulation at G2/M phase at 0.080 uM after 24 hrs by propidium iodide staining based flow cytometric analysis (reference value: 20.17%); type: functional
In short: (§1)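 HepG2 and HeLa cells were exposed to 0, 0.020, 0.040, 0.060, 0.080 or 0.10 µM for 6, 12 or 24 h. DNA content was stained with propidium iodide and analysed by flow cytometry to give the percentage of cells in G0/G1, S and G2/M phases; sub-G1 cells were also recorded.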

HepG2 [4] = assay: Cell cycle arrest in human HepG2 cells assessed as accumulation at G2/M phase at 0.020 uM after 24 hrs by propidium iodide staining based flow cytometric analysis (reference value: 20.17%); type: functional; in short: as §1
HepG2 [5] = assay: Induction of apoptosis in human HepG2 cells assessed as late apoptotic cells at 0.080 uM after 24 hrs by Annexin V-FITC/propidium iodide staining based flow cytometric analysis (reference value: 2.93%); type: functional
In short: (§2)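 HepG2 and HeLa cells were exposed to 0, 0.02, 0.040, 0.060, 0.080 and 0.10 µM for 6, 12 and 24 h. Cells were double-stained with Annexin V-FITC/PI and read by flow cytometry. Apoptotic rate was the percentage of FITC-positive cells, counting early plus late apoptotic.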

HepG2 [6] = assay: Cell cycle arrest in human HepG2 cells assessed as accumulation at S phase at 0.040 uM after 24 hrs by propidium iodide staining based flow cytometric analysis (reference value: 20.40%); type: functional; in short: as §1
Mus musculus [7] = assay: Cardiotoxicity in nude mouse xenografted with human HeLa cells assessed as edema in heart at 10 to 20 mg/kg, ip after 14 days by hematoxylin and eosin staining based microscopic analysis; type: toxicity, organism-based; conditions: in vivo, 336 h
In short: (§3)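 Excised tumours and heart, liver, kidney and spleen were H&E-stained and examined microscopically. Tumour scoring covered cell arrangement and necrosis. Organ scoring covered inflammatory infiltration, edema, necrosis and cell morphology.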

HeLa [8] = assay: Induction of apoptosis in human HeLa cells assessed as early apoptotic cells at 0.020 uM after 24 hrs by Annexin V-FITC/propidium iodide staining based flow cytometric analysis (reference value: 6.17%); type: functional; in short: as §2
HeLa [9] = assay: Induction of apoptosis in human HeLa cells assessed as early apoptotic cells at 0.080 uM after 24 hrs by Annexin V-FITC/propidium iodide staining based flow cytometric analysis (reference value: 6.17%); type: functional; in short: as §2
Mus musculus [10] = assay: Hepatotoxicity in nude mouse xenografted with human HeLa cells assessed as cellular inflammatory infiltration in liver at 10 to 20 mg/kg, ip after 14 days by hematoxylin and eosin staining based microscopic analysis; type: toxicity, organism-based; conditions: in vivo, 336 h
In short: (§4)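 HeLa xenograft nude mice with tumours near 100 mm³, randomised to four groups of 28 mice in total. Dosing was intraperitoneal: vehicle, CA-4 10 mg/kg, or test compound at 10 or 20 mg/kg, continued for 14 days. Heart, liver, kidney and spleen were then H&E-stained and examined for inflammatory infiltration, edema, necrosis and cell morphology.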

HepG2 [11] = assay: Cell cycle arrest in human HepG2 cells assessed as accumulation at G2/M phase at 0.020 to 0.10 uM after 6 to 24 hrs by propidium iodide staining based flow cytometric analysis relative to control; type: functional; in short: as §1
HeLa [12] = assay: Induction of apoptosis in human HeLa cells assessed as late apoptotic cells at 0.060 uM after 24 hrs by Annexin V-FITC/propidium iodide staining based flow cytometric analysis (reference value: 4.98%); type: functional; in short: as §2
Mus musculus [13] = assay: Hepatotoxicity in nude mouse xenografted with human HeLa cells assessed as necrosis in liver at 10 to 20 mg/kg, ip after 14 days by hematoxylin and eosin staining based microscopic analysis; type: toxicity, organism-based; conditions: in vivo, 336 h; in short: as §4
HeLa [14] = assay: Cell cycle arrest in human HeLa cells assessed as accumulation at S phase at 0.060 uM after 24 hrs by propidium iodide staining based flow cytometric analysis (reference value: 17.46%); type: functional; in short: as §1
HeLa [15] = assay: Antitumor activity against human HeLa cells xenografted in nude mouse assessed as necrosis of tumor cells at 10 to 20 mg/kg, ip after 14 days by hematoxylin and eosin staining based microscopic analysis; type: functional, organism-based; in short: as §3
HepG2 [16] = assay: Cell cycle arrest in human HepG2 cells assessed as accumulation at G2/M phase at 0.040 uM after 24 hrs by propidium iodide staining based flow cytometric analysis (reference value: 20.17%); type: functional; in short: as §1
HeLa [17] = assay: Antitumor activity against human HeLa cells xenografted in nude mouse assessed as relative tumor growth inhibition at 10 mg/kg, ip after 14 days (reference value: 59.92%); type: functional; conditions: 336 h, read-out: TGI
[18] = Selectivity index, ratio of CC50 for HEK293T cells to GI50 for human A549 cells; type: toxicity; conditions: HEK293T cells and A549 cells, read-out: Selectivity Index
In short: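 Ratio CC50/GI50: CC50 is the concentration reducing non-tumour 293T cell proliferation by 50%; GI50 is the concentration reducing cancer cell proliferation by 50%.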

HepG2 [19] = assay: Cell cycle arrest in human HepG2 cells assessed as accumulation at G2/M phase after 6 to 24 hrs by propidium iodide staining based flow cytometric analysis; type: functional; in short: as §1
HeLa [20] = assay: Cell cycle arrest in human HeLa cells assessed as accumulation at S phase at 0.10 uM after 24 hrs by propidium iodide staining based flow cytometric analysis (reference value: 17.46%); type: functional; in short: as §1
HeLa [21] = assay: Cell cycle arrest in human HeLa cells assessed as accumulation at G0/G1 phase at 0.040 uM after 24 hrs by propidium iodide staining based flow cytometric analysis (reference value: 66.26%); type: functional; in short: as §1
Bos taurus = species on record: Bos taurus; assay: Inhibition of colchicine binding to calf brain tubulin preincubated for 1 hr followed by colchicine addition measured after 1 hr by UPLC-MS/MS analysis
Mus musculus [22] = assay: Nephrotoxicity in nude mouse xenografted with human HeLa cells assessed as morphological changes in kidney cells at 10 to 20 mg/kg, ip after 14 days by hematoxylin and eosin staining based microscopic analysis; type: toxicity, organism-based; conditions: in vivo, 336 h
Mus musculus [23] = assay: Nephrotoxicity in nude mouse xenografted with human HeLa cells assessed as cellular inflammatory infiltration in kidney at 10 to 20 mg/kg, ip after 14 days by hematoxylin and eosin staining based microscopic analysis; type: toxicity, organism-based; conditions: in vivo, 336 h
HeLa [24] = assay: Induction of apoptosis in human HeLa cells assessed as late apoptotic cells at 0.020 uM after 24 hrs by Annexin V-FITC/propidium iodide staining based flow cytometric analysis (reference value: 4.98%); type: functional; in short: as §2
HepG2 [25] = assay: Growth inhibition of human HepG2 cells after 48 hrs by MTT assay; type: functional; conditions: HepG2, 48 h
In short: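 Proliferation read-out; GI50 taken as the concentration giving 50% reduction of cancer cell proliferation.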

HepG2 [26] = assay: Cell cycle arrest in human HepG2 cells assessed as accumulation at G2/M phase at 0.10 uM after 24 hrs by propidium iodide staining based flow cytometric analysis (reference value: 20.17%); type: functional; in short: as §1
HeLa [27] = assay: Cell cycle arrest in human HeLa cells assessed as accumulation at G2/M phase at 0.10 uM after 24 hrs by propidium iodide staining based flow cytometric analysis (reference value: 17.72%); type: functional; in short: as §1

SMILES: COc1cccc(C2=NN(C(=O)c3ccc(C)nc3)C(c3cn(C)c4ccc(OC)cc34)C2)c1 (stereo not drawn)
- Activity (Mus musculus [1]): Non-Toxic
- Activity (Mus musculus [2]): Non-Toxic
- Activity (HepG2 [3]): 50.73%
- Activity (HepG2 [4]): 24.3%
- Activity (HepG2 [5]): 6.01%
- Activity (HepG2 [6]): 21.59%
- Activity (Mus musculus [7]): Non-Toxic
- Activity (HeLa [8]): 3.24%
- Activity (HeLa [9]): 30.2%
- Activity (Mus musculus [10]): Non-Toxic
- Activity (HepG2 [11]): >60%
- Activity (HeLa [12]): 6.49%
- Activity (Mus musculus [13]): Non-Toxic
- Activity (HeLa [14]): 16.47%
- Activity (HeLa [15]): Active
- Activity (HepG2 [16]): 30.26%
- inhibition in vivo at 10 mg/kg (HeLa [17]): 47.1%
- selectivity ratio [18]: 3 to 10
- Activity (HepG2 [19]): Dose-dependent effect
- Activity (HeLa [20]): 17.88%
- Activity (HeLa [21]): 49.63%
- inhibition (Bos taurus): Active
- Activity (Mus musculus [22]): Non-Toxic
- Activity (Mus musculus [23]): Non-Toxic
- Activity (HeLa [24]): 7.98%
- GI50 (HepG2 [25]): 29 nM
- Activity (HepG2 [26]): 51.22%
- Activity (HeLa [27]): 61.12%
